Assay results taken from ChEMBL document CHEMBL1155930, “Novel dimeric aryldiketo containing inhibitors of HIV-1 integrase: effects of the phenyl substituent and the linker orientation” (Bioorg Med Chem, 2008).

What was measured:
[1] = target: T1, Human immunodeficiency virus type 1 integrase (Human immunodeficiency virus 1, UniProt Q7ZJM1); experiment: Inhibition of wild-type HIV1 integrase 3'-processing activity using [32P]-labeled linear oligonucleotide substrate by polyacrylamide gel electrophoresis
T1 sequence (Q7ZJM1 whole entry): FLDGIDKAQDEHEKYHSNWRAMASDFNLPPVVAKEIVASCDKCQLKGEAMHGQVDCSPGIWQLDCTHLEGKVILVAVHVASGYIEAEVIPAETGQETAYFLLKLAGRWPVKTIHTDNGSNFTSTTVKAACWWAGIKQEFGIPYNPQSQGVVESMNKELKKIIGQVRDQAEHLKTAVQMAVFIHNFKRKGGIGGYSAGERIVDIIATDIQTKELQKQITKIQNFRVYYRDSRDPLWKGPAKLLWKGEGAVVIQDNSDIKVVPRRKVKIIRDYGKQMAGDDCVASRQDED
Outline: (§1)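 Wild-type IN (final 200 nM) preincubated with inhibitor for 30 min at 30 °C in buffer containing 50 mM NaCl, 1 mM HEPES pH 7.5, 50 μM EDTA, 50 μM DTT, 10% glycerol, 7.5 mM MnCl2, 0.1 mg/mL BSA, 10 mM 2-mercaptoethanol, 10% DMSO, 25 mM MOPS pH 7.2. Then 20 nM 5'-32P-labeled annealed 21-mer duplex added, 1 h more. Quenched with formamide loading dye. IC50 from log concentration vs percent inhibition.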

[2] = target: T1, Human immunodeficiency virus type 1 integrase; experiment: Inhibition of wild-type HIV1 integrase strand transfer activity using [32P]-labeled linear oligonucleotide substrate by polyacrylamide gel electrophoresis; outline: as §1

Compound	IC50 [1] [µM]	IC50 [2] [µM]
COC(=O)/C(O)=C/C(=O)c1ccc(OC)c(OCc2ccccc2)c1	> 100	16
O=C(CC(=O)c1ccc(C(F)(F)F)cc1)C(=O)NC1CCC(NC(=O)C(=O)CC(=O)c2ccc(C(F)(F)F)cc2)CC1 (stereo not drawn)	> 100	41
CCCCCC12CCC(C(=O)Nc3cccc(C(=O)CC(=O)C(=O)O)c3)(CC1)CC2	> 100	14
O=C(CC(=O)c1ccc(F)cc1)C(=O)NC1CCN(C(=O)C(=O)CC(=O)c2ccc(F)cc2)CC1	> 100	88
O=C(O)/C(O)=C/C(=O)c1cccc(OCc2ccccc2)c1	19	< 0.4
COc1cccc(C(=O)CC(=O)C(=O)NC2CCC(NC(=O)C(=O)CC(=O)c3cccc(OC)c3)CC2)c1 (stereo not drawn)	> 100	26
O=C(CC(=O)c1ccccc1Cl)C(=O)NC1CCN(C(=O)C(=O)CC(=O)c2ccccc2Cl)CC1	99	31
COc1cccc(C(=O)CC(=O)C(=O)N2CCN(C(=O)C(=O)CC(=O)c3cccc(OC)c3)CC2)c1	> 100	26
Cc1cc(C(=O)/C=C(\O)C(=O)O)ccc1Cl	94	4.7
COC(=O)/C(O)=C/C(=O)c1ccccc1F	> 100	> 100
COc1cccc(C(=O)CC(=O)C(=O)NC2CCN(C(=O)C(=O)CC(=O)c3cccc(OC)c3)CC2)c1	> 100	53
O=C(CC(=O)c1ccc(C(F)(F)F)cc1)C(=O)N1CCN(C(=O)C(=O)CC(=O)c2ccc(C(F)(F)F)cc2)CC1	> 100	25
O=C(CC(=O)c1ccccc1F)C(=O)NC1CCC(NC(=O)C(=O)CC(=O)c2ccccc2F)CC1 (stereo not drawn)	> 100	55
O=C(CC(=O)c1ccc(F)cc1)C(=O)NC1CCC(NC(=O)C(=O)CC(=O)c2ccc(F)cc2)CC1 (stereo not drawn)	> 100	35.5
COC(=O)/C(O)=C/C(=O)c1ccc(F)cc1	> 100	> 100
O=C(CC(=O)c1cccc(OCc2ccccc2)c1)C(=O)OC1CCN(C(=O)C(=O)CC(=O)c2cccc(OCc3ccccc3)c2)CC1	91	3
COC(=O)/C(O)=C/C(=O)c1cccc(NC(=O)OCc2ccccc2)c1	99	7

Compound	IC50 [1] [µM]	IC50 [2] [µM]
COC(=O)/C(O)=C/C(=O)c1cccc(OCc2ccccc2)c1	> 100	14
O=C(CC(=O)c1cccc(OCc2ccccc2)c1)C(=O)N1CCN(C(=O)C(=O)CC(=O)c2cccc(OCc3ccccc3)c2)CC1	56	1.8
O=C(O)/C(O)=C/C(=O)c1ccccc1	> 100	24.2
COc1cccc(C(=O)/C=C(\O)C(=O)O)c1	> 100	27
O=C(O)/C(O)=C/C(=O)c1ccc([N+](=O)[O-])cc1	> 100	45
CC(C)(C)OC(=O)N1CCC(NC(=O)/C(O)=C/C(=O)c2ccc(F)cc2)CC1	> 100	100
COC(=O)/C(O)=C/C(=O)c1cccc(N(Cc2ccccc2)Cc2ccccc2)c1	> 100	> 100
O=C(O)/C(O)=C/C(=O)c1ccccc1Cl	> 100	17
COC(=O)/C(O)=C/C(=O)c1cccc(Cc2ccccc2F)c1	26	0.6
O=C(CC(=O)c1ccc(F)cc1)C(=O)N1CCN(C(=O)C(=O)CC(=O)c2ccc(F)cc2)CC1	> 100	29
O=C(O)/C(O)=C/C(=O)c1ccc(C(F)(F)F)cc1	> 100	33
O=C(O)/C(O)=C/C(=O)c1ccccc1F	> 100	58
O=C(CC(=O)c1ccccc1Cl)C(=O)NC1CCC(NC(=O)C(=O)CC(=O)c2ccccc2Cl)CC1 (stereo not drawn)	92	30
O=C(CC(=O)c1ccccc1Cl)C(=O)N1CCN(C(=O)C(=O)CC(=O)c2ccccc2Cl)CC1	> 100	> 100
O=C(CC(=O)c1cccc(OCc2ccccc2)c1)C(=O)NC1CCN(C(=O)C(=O)CC(=O)c2cccc(OCc3ccccc3)c2)CC1	23	< 0.4
O=C(CC(=O)c1cccc(OCc2ccccc2)c1)C(=O)NC1CCC(NC(=O)C(=O)CC(=O)c2cccc(OCc3ccccc3)c2)CC1 (stereo not drawn)	> 100	7
COc1ccc(C(=O)/C=C(\O)C(=O)O)cc1OCc1ccccc1	55	< 0.4
